Data reported in ChEMBL document CHEMBL5058577, “EUbOPEN Chemogenomics Library 2 (Multiplex)” (2022).

Test system: Fibroblast
Assay: Multiplex assay against human fibroblast
Format: toxicity, cell-based
How it was run: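 Live cells were stained at seeding with Hoechst33342, BioTracker Green Microtubule Cytoskeleton Dye, MitoTracker Red and Annexin V Alexa Fluor 680, then imaged on a CQ1 microscope at 37°C and 5% CO2 after compound addition. CellPathfinder machine-learning gating split cells into Hoechst high-intensity objects or normal cells. Normal cells were split into healthy, pyknosed or fragmented nuclei, and pyknosed cells into mitotic or apoptotic. Tubulin, mitochondrial-mass and membrane-permeability phenotypes are per cents of healthy-nucleus cells.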

[1] = 12 h, 1 µM, compound concentration 1 uM, replicate 1
[2] = 12 h, 1 µM, compound concentration 1 uM, replicate 2
[3] = 12 h, 10 µM, compound concentration 10 uM, replicate 1
[4] = 12 h, 10 µM, compound concentration 10 uM, replicate 2
[5] = 24 h, 1 µM, compound concentration 1 uM, replicate 1
[6] = 24 h, 1 µM, compound concentration 1 uM, replicate 2
[7] = 24 h, 10 µM, compound concentration 10 uM, replicate 1
[8] = 24 h, 10 µM, compound concentration 10 uM, replicate 2
[9] = 48 h, 1 µM, compound concentration 1 uM, replicate 1
[10] = 48 h, 1 µM, compound concentration 1 uM, replicate 2
[11] = 48 h, 10 µM, compound concentration 10 uM, replicate 1
[12] = 48 h, 10 µM, compound concentration 10 uM, replicate 2

## CC(C)(C)c1cc(NC(=O)Nc2ccc(-c3cn4c(n3)sc3cc(OCCN5CCOCC5)ccc34)cc2)no1 [QUIZARTINIB]
[1]
  Population Apoptotic (%): 42%
  Population Fragmented Nuclei (%): 16%
  Population Healthy Nuclei (%): 65%
  Population Hoechst High Intensity Objects (%): 2%
  Population Membrane Permeable-Phenotype (%): 0%
  Population Mitochondria Different-Phenotype (%): 7%
  Population Mitotic Cells (%): 57%
  Population Normal (%): 97%
  Population Pyknosed Nuclei (%): 17%
  Population Tubulin-Different-Phenotype (%): 31%
  Total Cell Count: 150
[2]
  Population Apoptotic (%): 41%
  Population Fragmented Nuclei (%): 24%
  Population Healthy Nuclei (%): 52%
  Population Membrane Permeable-Phenotype (%): 1%
  Population Mitochondria Different-Phenotype (%): 5%
  Population Mitotic Cells (%): 58%
  Population Pyknosed Nuclei (%): 23%
  Population Tubulin-Different-Phenotype (%): 41%
  Total Cell Count: 137
[3]
  Population Apoptotic (%): 43%
  Population Fragmented Nuclei (%): 34%
  Population Healthy Nuclei (%): 56%
  Population Hoechst High Intensity Objects (%): 3%
  Population Membrane Permeable-Phenotype (%): 0%
  Population Mitochondria Different-Phenotype (%): 10%
  Population Mitotic Cells (%): 56%
  Population Normal (%): 96%
  Population Pyknosed Nuclei (%): 8%
  Population Tubulin-Different-Phenotype (%): 75%
  Total Cell Count: 190
[4]
  Population Apoptotic (%): 48%
  Population Fragmented Nuclei (%): 35%
  Population Healthy Nuclei (%): 45%
  Population Hoechst High Intensity Objects (%): 5%
  Population Membrane Permeable-Phenotype (%): 5%
  Population Mitochondria Different-Phenotype (%): 5%
  Population Mitotic Cells (%): 51%
  Population Normal (%): 94%
  Population Pyknosed Nuclei (%): 18%
  Population Tubulin-Different-Phenotype (%): 70%
  Total Cell Count: 162
[5]
  Population Apoptotic (%): 58%
  Population Fragmented Nuclei (%): 14%
  Population Healthy Nuclei (%): 72%
  Population Hoechst High Intensity Objects (%): 1%
  Population Membrane Permeable-Phenotype (%): 0%
  Population Mitochondria Different-Phenotype (%): 6%
  Population Mitotic Cells (%): 41%
  Population Normal (%): 98%
  Population Pyknosed Nuclei (%): 12%
  Population Tubulin-Different-Phenotype (%): 32%
  Total Cell Count: 137
[6]
  Population Apoptotic (%): 42%
  Population Fragmented Nuclei (%): 25%
  Population Healthy Nuclei (%): 61%
  Population Hoechst High Intensity Objects (%): 3%
  Population Membrane Permeable-Phenotype (%): 2%
  Population Mitotic Cells (%): 57%
  Population Normal (%): 96%
  Population Pyknosed Nuclei (%): 13%
  Population Tubulin-Different-Phenotype (%): 44%
  Total Cell Count: 152
[7]
  Population Apoptotic (%): 75%
  Population Fragmented Nuclei (%): 33%
  Population Healthy Nuclei (%): 57%
  Population Hoechst High Intensity Objects (%): 1%
  Population Membrane Permeable-Phenotype (%): 0%
  Population Mitochondria Different-Phenotype (%): 21%
  Population Mitotic Cells (%): 25%
  Population Normal (%): 98%
  Population Pyknosed Nuclei (%): 8%
  Population Tubulin-Different-Phenotype (%): 71%
  Total Cell Count: 190
[8]
  Population Apoptotic (%): 39%
  Population Fragmented Nuclei (%): 40%
  Population Healthy Nuclei (%): 46%
  Population Hoechst High Intensity Objects (%): 4%
  Population Membrane Permeable-Phenotype (%): 1%
  Population Mitochondria Different-Phenotype (%): 10%
  Population Mitotic Cells (%): 60%
  Population Normal (%): 95%
  Population Pyknosed Nuclei (%): 13%
  Population Tubulin-Different-Phenotype (%): 70%
  Total Cell Count: 179
[9]
  Population Apoptotic (%): 75%
  Population Fragmented Nuclei (%): 19%
  Population Healthy Nuclei (%): 71%
  Population Hoechst High Intensity Objects (%): 8%
  Population Membrane Permeable-Phenotype (%): 0%
  Population Mitochondria Different-Phenotype (%): 5%
  Population Mitotic Cells (%): 25%
  Population Normal (%): 91%
  Population Pyknosed Nuclei (%): 9%
  Population Tubulin-Different-Phenotype (%): 38%
  Total Cell Count: 145
[10]
  Population Apoptotic (%): 42%
  Population Fragmented Nuclei (%): 30%
  Population Healthy Nuclei (%): 60%
  Population Hoechst High Intensity Objects (%): 3%
  Population Membrane Permeable-Phenotype (%): 1%
  Population Mitochondria Different-Phenotype (%): 8%
  Population Mitotic Cells (%): 57%
  Population Normal (%): 96%
  Population Tubulin-Different-Phenotype (%): 34%
  Total Cell Count: 158
[11]
  Population Apoptotic (%): 79%
  Population Fragmented Nuclei (%): 30%
  Population Healthy Nuclei (%): 56%
  Population Hoechst High Intensity Objects (%): 7%
  Population Membrane Permeable-Phenotype (%): 0%
  Population Mitochondria Different-Phenotype (%): 25%
  Population Mitotic Cells (%): 20%
  Population Normal (%): 92%
  Population Pyknosed Nuclei (%): 13%
  Population Tubulin-Different-Phenotype (%): 74%
  Total Cell Count: 195
[12]
  Population Apoptotic (%): 60%
  Population Fragmented Nuclei (%): 44%
  Population Healthy Nuclei (%): 50%
  Population Hoechst High Intensity Objects (%): 3%
  Population Membrane Permeable-Phenotype (%): 2%
  Population Mitochondria Different-Phenotype (%): 6%
  Population Mitotic Cells (%): 40%
  Population Normal (%): 96%
  Population Pyknosed Nuclei (%): 5%
  Population Tubulin-Different-Phenotype (%): 59%
